Assay results from ChEMBL document CHEMBL4673221, “Furanoflavones pongapin and lanceolatin B blocks the cell cycle and induce senescence in CYP1A1-overexpressing breast cancer cells” (Bioorg Med Chem, 2018).

How the values were obtained:
Cytochrome P450 1A1 = biological target: T1, Cytochrome P450 1A1 (Homo sapiens, UniProt P04798); experiment: Inhibition of human CYP1A1 expressed in sacchrosomes using 7-ethoxyresorufin as substrate by fluorescence based assay
T1 sequence (P04798 whole entry): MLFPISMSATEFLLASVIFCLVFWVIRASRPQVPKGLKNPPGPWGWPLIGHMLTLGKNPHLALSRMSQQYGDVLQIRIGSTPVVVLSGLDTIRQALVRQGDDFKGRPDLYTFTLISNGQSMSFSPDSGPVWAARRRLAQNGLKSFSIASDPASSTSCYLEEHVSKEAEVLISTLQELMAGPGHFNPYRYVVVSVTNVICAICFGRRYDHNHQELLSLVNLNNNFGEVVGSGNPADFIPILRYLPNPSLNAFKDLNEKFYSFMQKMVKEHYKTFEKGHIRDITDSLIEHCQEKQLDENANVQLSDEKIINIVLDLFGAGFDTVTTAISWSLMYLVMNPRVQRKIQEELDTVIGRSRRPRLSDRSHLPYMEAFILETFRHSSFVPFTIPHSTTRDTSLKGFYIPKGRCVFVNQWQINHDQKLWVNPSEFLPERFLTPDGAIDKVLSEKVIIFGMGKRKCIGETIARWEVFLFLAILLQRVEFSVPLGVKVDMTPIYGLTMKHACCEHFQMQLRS
In short: (§1)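 Enzymes were microsomal preparations isolated from recombinant baker's yeast (Sacchrosomes). Compounds were screened at 10 μM for percent inhibition, and IC50 values were also determined. Values are mean ± SD of three independent experiments. Alpha-naphthoflavone served as the positive control.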

Cytochrome P450 1B1 [1] = biological target: T2, Cytochrome P450 1B1 (Homo sapiens, UniProt Q16678); experiment: Inhibition of human CYP1B1 expressed in sacchrosomes using 7-ethoxyresorufin as substrate by fluorescence based assay; format: ADME; in short: as §1
T2 sequence (Q16678 whole entry): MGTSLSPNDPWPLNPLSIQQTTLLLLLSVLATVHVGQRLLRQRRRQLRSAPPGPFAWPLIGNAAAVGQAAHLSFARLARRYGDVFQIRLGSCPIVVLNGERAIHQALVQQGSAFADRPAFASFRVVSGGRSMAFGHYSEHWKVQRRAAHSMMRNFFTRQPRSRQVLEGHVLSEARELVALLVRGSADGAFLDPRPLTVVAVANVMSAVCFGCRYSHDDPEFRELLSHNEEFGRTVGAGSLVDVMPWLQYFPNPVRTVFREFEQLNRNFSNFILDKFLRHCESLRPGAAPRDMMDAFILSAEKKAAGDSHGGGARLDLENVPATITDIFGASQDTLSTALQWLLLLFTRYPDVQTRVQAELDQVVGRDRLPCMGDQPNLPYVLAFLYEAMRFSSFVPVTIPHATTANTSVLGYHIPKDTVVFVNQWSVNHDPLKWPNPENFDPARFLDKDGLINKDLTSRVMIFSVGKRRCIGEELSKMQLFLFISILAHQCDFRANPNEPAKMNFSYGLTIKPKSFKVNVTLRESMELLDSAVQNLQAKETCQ

MCF7 [2] = experiment: Induction of cellular senescence in human MCF7 cells over expressing CYP1A assessed as increase in beta-gal-positive cells at 2 times of EC50 concentration incubated for 96 hrs by microscopic assay relative to control; format: functional
In short: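 MCF7-1A1 cells were seeded at 25,000 per well and stabilised for 24 h, then treated for 96 h. Cells were fixed for 10 min at room temperature and stained for β-galactosidase at 37 °C without CO2 for 48 h. The percentage of blue-stained cells was counted by phase-contrast microscopy against untreated cultures.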

Cytochrome P450 2C19 = Cytochrome P450 2C19 (Homo sapiens, UniProt P33261); experiment: Inhibition of human CYP2C19 expressed in Sacchrosomes using 3-cyano-7-ethoxycoumarin as substrate by fluorescence based assay; format: ADME
Cytochrome P450 2B6 = biological target: T3, Cytochrome P450 2B6 (Homo sapiens, UniProt P20813); experiment: Inhibition of human CYP2B6 expressed in Sacchrosomes by fluorescence based assay; format: ADME
T3 sequence (P20813 whole entry): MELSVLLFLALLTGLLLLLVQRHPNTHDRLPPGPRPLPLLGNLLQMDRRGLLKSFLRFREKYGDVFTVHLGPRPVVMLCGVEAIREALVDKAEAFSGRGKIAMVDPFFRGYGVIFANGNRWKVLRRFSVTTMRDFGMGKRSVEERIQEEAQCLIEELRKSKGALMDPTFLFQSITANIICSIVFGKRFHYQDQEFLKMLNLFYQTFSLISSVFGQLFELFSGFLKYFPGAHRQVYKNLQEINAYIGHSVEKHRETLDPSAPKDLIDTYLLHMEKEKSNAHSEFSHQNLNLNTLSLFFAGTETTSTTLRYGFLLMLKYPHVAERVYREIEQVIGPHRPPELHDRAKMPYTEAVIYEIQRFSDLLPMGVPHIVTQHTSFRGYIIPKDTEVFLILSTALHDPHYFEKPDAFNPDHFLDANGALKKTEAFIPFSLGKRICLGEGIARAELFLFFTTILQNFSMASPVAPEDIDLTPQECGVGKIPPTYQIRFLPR

Cytochrome P450 2C9 = Cytochrome P450 2C9 (Homo sapiens, UniProt P11712); experiment: Inhibition of human CYP2C9 expressed in Sacchrosomes using 3-cyano-7-ethoxycoumarin as substrate by fluorescence based assay; format: ADME
Cytochrome P450 2C18 = biological target: T4, Cytochrome P450 2C18 (Homo sapiens, UniProt P33260); experiment: Inhibition of human CYP2C18 expressed in Sacchrosomes by fluorescence based assay; format: ADME
T4 sequence (P33260 whole entry): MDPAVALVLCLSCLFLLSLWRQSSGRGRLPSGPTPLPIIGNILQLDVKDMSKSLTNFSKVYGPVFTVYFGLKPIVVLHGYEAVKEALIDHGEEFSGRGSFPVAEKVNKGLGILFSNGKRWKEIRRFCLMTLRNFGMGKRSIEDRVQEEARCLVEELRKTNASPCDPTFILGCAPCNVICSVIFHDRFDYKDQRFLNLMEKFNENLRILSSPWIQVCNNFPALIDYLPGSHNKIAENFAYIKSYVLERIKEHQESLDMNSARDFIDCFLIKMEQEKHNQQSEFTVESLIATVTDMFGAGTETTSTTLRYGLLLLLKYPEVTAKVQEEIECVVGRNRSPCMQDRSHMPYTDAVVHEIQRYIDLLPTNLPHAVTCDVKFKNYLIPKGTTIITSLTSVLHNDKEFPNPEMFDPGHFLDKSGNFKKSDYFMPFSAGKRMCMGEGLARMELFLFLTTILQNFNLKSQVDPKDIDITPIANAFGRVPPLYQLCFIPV

Cytochrome P450 1B1 [3] = biological target: T2, Cytochrome P450 1B1; experiment: Inhibition of human CYP1B1 expressed in human HEK293 cells using 7-ethoxyresorufin as substrate preincubated for 30 mins followed by substrate additon and measured after 60 mins by fluorescence based assay; format: ADME, cell-based
In short: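 The assay used live recombinant human HEK293 cells grown in suspension, each cell line expressing a single CYP (CYP1A1 or CYP1B1). Percent inhibition was read at 10 μM, and IC50 values were determined. Values are mean ± SD of three independent experiments. Alpha-naphthoflavone served as the reference inhibitor.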

MCF7 [4] = experiment: Antiproliferative activity against human MCF-7 cells overexpressing CYP1A1 assessed as reduction in cell viability; format: functional, cell-based
In short: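 MCF-7 cells transfected with pcDNA3.1/CYP1A1 and selected in G418 (1 mg/mL, then […]) to give the stable MCF7-1A1 line. CYP1A1 expression was confirmed by Western blot and 7-ethoxyresorufin enzyme assay. The line was subcloned repeatedly. The reported value is the EC50 for inhibition of proliferation.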

Sequence of Cytochrome P450 2C9 (P11712 whole entry): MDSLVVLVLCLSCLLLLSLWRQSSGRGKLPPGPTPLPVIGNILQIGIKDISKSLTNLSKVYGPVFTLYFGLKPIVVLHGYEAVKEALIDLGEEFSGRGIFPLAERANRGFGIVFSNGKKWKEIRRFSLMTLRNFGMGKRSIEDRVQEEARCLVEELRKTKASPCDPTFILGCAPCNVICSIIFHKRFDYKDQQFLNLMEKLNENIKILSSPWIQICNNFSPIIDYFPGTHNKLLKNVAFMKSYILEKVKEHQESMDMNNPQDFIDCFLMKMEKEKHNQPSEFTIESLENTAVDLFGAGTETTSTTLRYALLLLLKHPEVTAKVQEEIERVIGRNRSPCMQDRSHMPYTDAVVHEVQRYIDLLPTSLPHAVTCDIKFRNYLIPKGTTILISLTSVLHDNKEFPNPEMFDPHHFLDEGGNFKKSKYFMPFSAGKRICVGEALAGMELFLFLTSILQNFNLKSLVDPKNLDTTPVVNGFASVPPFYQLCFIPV
Sequence of Cytochrome P450 2C19 (P33261 whole entry): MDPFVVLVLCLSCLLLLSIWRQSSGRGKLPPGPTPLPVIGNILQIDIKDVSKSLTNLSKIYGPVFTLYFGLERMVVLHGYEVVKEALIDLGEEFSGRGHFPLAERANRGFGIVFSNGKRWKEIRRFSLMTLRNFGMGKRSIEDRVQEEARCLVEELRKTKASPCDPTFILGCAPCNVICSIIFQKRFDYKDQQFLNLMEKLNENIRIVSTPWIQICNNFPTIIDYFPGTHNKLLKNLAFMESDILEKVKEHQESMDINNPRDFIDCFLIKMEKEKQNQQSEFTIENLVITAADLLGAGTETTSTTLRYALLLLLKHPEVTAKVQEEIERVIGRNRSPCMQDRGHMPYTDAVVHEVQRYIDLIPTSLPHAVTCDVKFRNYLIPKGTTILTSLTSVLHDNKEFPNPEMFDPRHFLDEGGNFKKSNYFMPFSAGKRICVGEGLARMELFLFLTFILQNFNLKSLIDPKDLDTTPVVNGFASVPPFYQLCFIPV

Question: Which results are given for O=c1cc(-c2ccccc2)oc2c1ccc1occc12 [LANCEOLATIN B]?
Answer: IC50 (Cytochrome P450 1A1): 76 nM; IC50 (Cytochrome P450 1B1 [1]): 290 nM; Activity (MCF7 [2]): 60%; IC50 (Cytochrome P450 2C19): > 20000 nM; IC50 (Cytochrome P450 2B6): > 20000 nM; IC50 (Cytochrome P450 2C9): > 20000 nM; IC50 (Cytochrome P450 2C18): > 20000 nM; IC50 (Cytochrome P450 1B1 [3]): 390 nM; EC50 (MCF7 [4]): 700 nM

Question: What does the source list for COc1c(-c2ccc3c(c2)OCO3)oc2c(ccc3occc32)c1=O [PONGAPIN]?
Answer: IC50 (Cytochrome P450 1A1): 71 nM; IC50 (Cytochrome P450 1B1 [1]): 950 nM; Activity (MCF7 [2]): 60%; IC50 (Cytochrome P450 2C19): > 20000 nM; IC50 (Cytochrome P450 2B6): > 20000 nM; IC50 (Cytochrome P450 2C9): > 20000 nM; IC50 (Cytochrome P450 2C18): > 20000 nM; IC50 (Cytochrome P450 1B1 [3]): 1060 nM; EC50 (MCF7 [4]): 600 nM
